ChEMBL document CHEMBL1132328, “4-Hydroxy-1-[2-(4-hydroxyphenoxy)ethyl]-4-(4-methylbenzyl)piperidine: a novel, potent, and selective NR1/2B NMDA receptor antagonist” (J Med Chem, 1999)

Tests used:
Rattus = assay: Inhibition of voltage -gated K+ currents was measured by whole cell voltage clamp recordings from dissociated rat superior cervical ganglion neurons at 10 uM; type: functional
How it was run: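 SCG neurons from 1–4-day-old rat pups, recorded 24–48 h after plating. Whole-cell clamp held at -60 mV; 30-ms steps to +50 mV. Bath solution Hepes/glucose pH 7.4; pipette solution KCl/K-aspartate/EGTA pH 7.3. Compound diluted from 10 mM DMSO stock and applied by local perfusion after control responses. Result given as percent inhibition of sustained K+ current.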

[1] = biological target: Glutamate NMDA receptor; Grin1/Grin2c (Rattus norvegicus, UniProt P35439+Q00961); assay: In vitro inhibitory concentration against NMDA responses at NR1A/2C receptors expressed in Xenopus oocytes; type: functional, cell-based, Oocyte
[2] = biological target: Glutamate NMDA receptor; Grin1/Grin2a (Rattus norvegicus, UniProt P35439+Q00959); assay: In vitro inhibitory concentration against NMDA responses at cloned NR1A/2A receptors expressed in Xenopus oocytes; type: functional, cell-based, Oocyte
[3] = biological target: T1, Adrenergic receptor alpha-1 (Rattus norvegicus, UniProt P15823+P23944+P43140); assay: Affinity for alpha-1 adrenergic receptor in rat was determined by [3H]- prazosin binding assay
T1 sequence (P15823 whole entry): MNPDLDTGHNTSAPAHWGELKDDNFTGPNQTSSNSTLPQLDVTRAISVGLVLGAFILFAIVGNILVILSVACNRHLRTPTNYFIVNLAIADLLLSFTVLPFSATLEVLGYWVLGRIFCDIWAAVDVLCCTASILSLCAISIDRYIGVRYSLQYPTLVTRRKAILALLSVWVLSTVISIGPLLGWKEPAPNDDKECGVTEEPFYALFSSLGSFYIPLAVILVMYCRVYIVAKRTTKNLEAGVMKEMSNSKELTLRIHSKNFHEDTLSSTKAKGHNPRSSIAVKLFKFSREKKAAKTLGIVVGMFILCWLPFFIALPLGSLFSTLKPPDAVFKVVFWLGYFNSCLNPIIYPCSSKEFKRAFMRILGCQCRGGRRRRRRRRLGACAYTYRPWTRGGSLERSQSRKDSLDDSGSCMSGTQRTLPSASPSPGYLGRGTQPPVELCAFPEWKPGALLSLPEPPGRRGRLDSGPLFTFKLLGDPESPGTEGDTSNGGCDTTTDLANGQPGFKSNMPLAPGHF
T1 sequence (P23944 whole entry): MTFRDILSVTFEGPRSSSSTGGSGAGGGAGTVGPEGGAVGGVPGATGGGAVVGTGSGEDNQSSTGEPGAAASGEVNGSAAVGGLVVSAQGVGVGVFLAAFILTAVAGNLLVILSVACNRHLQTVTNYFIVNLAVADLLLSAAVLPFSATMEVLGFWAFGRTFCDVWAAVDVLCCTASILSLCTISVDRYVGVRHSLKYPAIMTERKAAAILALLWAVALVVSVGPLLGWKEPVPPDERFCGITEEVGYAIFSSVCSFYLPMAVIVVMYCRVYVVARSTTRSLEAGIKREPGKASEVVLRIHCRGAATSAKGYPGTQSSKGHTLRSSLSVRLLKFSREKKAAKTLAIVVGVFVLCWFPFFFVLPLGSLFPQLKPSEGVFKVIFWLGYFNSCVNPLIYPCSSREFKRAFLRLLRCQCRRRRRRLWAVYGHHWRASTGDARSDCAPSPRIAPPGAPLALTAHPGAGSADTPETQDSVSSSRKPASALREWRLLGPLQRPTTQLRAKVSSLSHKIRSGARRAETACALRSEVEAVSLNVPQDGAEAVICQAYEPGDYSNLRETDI
T1 sequence (P43140 whole entry): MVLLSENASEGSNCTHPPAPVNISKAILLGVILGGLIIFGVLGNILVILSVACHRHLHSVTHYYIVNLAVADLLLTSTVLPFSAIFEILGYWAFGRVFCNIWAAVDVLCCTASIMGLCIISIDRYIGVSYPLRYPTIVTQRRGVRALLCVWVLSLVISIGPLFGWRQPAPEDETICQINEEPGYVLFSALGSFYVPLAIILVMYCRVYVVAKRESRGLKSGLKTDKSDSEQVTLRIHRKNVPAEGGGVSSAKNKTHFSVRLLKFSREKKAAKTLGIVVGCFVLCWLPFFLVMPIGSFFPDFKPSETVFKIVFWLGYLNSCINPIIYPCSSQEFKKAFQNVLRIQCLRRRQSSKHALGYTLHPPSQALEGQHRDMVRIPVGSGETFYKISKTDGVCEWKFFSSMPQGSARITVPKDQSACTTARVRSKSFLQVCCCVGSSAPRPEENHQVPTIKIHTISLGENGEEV
How it was run: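 Rat cortex membranes (sucrose/Tris homogenate, washed three times in 140 mM NaCl/5 mM MgCl2/50 mM Tris-HCl pH 7.4) incubated with 0.8 nM [3H]prazosin for 60 min at room temperature. Test compounds at nine concentrations in duplicate, 1% DMSO final. Nonspecific binding defined with phentolamine. Reaction stopped by filtration through GF/B filters, then scintillation counting. IC50 from a sigmoidal fit.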

Mus musculus = species: Mus musculus; assay: ED50 value was calculated by mouse electric shock assay (MES).; type: functional
How it was run: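 Anticonvulsant testing in mice by maximal electroshock. Compounds dissolved in 0.05 M Tris and given iv. Seizure protection tested at peak activity, 2 min after dosing.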

[4] = biological target: Glutamate NMDA receptor; Grin1/Grin2b (Rattus norvegicus, UniProt P35439+Q00960); assay: In vitro inhibitory concentration against NMDA responses at NR1A/2B receptors expressed in Xenopus oocytes; type: functional, cell-based, Oocyte
How it was run: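 Two-electrode voltage clamp of oocytes expressing cloned NR1A/2B, held at -70 mV in Ca2+-free Ringer (BaCl2 1.8 mM, Hepes 5 mM, pH 7.4). Drugs in DMSO (0.1–1% final) applied by bath perfusion. IC50 from partial 3–5-point concentration-inhibition curves fitted with residual minimum fixed at 0.15. Mean ± SE.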

Glutamate NMDA receptor; Grin1/Grin2a, sequence (Q00959 whole entry, other chains not shown): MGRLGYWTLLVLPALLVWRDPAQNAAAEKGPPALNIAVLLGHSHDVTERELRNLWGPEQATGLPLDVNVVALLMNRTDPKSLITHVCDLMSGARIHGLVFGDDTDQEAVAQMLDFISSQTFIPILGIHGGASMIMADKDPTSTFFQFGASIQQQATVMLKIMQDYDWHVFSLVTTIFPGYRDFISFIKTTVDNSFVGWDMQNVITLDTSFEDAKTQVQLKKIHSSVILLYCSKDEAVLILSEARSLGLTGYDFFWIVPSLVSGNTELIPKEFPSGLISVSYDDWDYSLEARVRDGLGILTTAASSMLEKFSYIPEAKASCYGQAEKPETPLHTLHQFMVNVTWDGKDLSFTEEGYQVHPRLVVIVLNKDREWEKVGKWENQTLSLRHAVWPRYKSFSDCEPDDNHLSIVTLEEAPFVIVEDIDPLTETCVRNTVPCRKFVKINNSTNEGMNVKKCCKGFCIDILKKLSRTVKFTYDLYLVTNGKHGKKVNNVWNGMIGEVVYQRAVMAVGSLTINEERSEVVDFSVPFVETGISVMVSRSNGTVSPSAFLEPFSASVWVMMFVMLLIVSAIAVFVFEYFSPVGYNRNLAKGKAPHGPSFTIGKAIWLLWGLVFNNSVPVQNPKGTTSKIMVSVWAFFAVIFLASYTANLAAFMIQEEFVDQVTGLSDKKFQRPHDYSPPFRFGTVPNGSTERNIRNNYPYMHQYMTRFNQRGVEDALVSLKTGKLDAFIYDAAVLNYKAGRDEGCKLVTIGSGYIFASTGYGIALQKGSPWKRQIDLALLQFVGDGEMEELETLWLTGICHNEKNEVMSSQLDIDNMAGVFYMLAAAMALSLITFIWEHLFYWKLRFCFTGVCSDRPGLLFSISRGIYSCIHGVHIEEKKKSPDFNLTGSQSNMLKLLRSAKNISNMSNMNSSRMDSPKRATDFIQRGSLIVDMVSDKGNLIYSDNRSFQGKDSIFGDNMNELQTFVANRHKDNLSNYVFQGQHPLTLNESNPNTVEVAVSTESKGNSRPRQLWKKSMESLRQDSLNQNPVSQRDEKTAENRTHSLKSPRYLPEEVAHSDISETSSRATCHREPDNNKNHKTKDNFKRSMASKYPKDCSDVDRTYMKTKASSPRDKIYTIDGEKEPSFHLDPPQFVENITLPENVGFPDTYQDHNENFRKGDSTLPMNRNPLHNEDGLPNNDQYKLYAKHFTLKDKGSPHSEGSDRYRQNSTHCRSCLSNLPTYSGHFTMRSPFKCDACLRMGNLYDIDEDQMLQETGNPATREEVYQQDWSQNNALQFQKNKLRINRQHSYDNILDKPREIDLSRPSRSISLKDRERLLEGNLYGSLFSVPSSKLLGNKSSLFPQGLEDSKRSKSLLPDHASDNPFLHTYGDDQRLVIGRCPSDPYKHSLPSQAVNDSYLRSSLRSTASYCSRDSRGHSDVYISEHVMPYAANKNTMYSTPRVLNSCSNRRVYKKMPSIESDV
Glutamate NMDA receptor; Grin1/Grin2b, sequence (Q00960 whole entry, other chains not shown, the tested form may be a part): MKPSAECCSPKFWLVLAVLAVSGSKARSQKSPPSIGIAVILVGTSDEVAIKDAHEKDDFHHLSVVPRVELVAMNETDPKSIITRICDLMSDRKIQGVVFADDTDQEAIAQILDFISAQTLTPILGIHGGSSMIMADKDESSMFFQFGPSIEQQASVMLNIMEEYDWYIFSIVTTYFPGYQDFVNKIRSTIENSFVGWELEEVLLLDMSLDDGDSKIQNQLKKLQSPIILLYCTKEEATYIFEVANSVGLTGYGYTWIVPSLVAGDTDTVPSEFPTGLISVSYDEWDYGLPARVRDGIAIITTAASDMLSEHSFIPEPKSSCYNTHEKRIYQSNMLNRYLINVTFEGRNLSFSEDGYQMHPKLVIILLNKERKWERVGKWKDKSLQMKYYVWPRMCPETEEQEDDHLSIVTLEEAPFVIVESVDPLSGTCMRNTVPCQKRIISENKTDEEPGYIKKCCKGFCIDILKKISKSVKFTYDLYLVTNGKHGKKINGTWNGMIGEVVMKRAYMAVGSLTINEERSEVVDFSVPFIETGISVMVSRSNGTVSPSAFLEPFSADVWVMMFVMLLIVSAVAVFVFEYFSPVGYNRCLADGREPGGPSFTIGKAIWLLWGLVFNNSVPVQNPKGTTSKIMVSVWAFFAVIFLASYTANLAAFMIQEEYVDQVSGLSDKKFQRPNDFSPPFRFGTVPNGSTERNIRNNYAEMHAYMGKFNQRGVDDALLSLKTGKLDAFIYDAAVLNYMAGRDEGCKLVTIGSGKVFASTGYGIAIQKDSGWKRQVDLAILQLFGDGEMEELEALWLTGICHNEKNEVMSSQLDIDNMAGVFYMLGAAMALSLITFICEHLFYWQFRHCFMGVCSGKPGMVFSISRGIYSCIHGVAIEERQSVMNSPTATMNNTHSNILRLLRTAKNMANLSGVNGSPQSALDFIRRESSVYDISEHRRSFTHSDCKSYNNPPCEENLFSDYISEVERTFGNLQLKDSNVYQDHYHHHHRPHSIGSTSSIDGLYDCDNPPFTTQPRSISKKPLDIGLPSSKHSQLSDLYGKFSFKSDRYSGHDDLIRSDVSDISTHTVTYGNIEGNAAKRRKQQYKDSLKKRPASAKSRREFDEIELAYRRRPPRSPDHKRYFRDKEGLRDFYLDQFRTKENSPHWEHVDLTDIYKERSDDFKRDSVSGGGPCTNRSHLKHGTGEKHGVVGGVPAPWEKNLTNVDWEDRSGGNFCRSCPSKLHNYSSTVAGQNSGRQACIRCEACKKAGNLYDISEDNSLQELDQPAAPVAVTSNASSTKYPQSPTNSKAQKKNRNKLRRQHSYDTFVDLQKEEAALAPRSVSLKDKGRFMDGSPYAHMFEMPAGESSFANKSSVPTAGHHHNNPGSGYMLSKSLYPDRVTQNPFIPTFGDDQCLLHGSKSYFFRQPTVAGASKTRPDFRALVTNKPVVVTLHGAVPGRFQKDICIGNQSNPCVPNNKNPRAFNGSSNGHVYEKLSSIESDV
Glutamate NMDA receptor; Grin1/Grin2c, sequence (Q00961 whole entry, other chains not shown): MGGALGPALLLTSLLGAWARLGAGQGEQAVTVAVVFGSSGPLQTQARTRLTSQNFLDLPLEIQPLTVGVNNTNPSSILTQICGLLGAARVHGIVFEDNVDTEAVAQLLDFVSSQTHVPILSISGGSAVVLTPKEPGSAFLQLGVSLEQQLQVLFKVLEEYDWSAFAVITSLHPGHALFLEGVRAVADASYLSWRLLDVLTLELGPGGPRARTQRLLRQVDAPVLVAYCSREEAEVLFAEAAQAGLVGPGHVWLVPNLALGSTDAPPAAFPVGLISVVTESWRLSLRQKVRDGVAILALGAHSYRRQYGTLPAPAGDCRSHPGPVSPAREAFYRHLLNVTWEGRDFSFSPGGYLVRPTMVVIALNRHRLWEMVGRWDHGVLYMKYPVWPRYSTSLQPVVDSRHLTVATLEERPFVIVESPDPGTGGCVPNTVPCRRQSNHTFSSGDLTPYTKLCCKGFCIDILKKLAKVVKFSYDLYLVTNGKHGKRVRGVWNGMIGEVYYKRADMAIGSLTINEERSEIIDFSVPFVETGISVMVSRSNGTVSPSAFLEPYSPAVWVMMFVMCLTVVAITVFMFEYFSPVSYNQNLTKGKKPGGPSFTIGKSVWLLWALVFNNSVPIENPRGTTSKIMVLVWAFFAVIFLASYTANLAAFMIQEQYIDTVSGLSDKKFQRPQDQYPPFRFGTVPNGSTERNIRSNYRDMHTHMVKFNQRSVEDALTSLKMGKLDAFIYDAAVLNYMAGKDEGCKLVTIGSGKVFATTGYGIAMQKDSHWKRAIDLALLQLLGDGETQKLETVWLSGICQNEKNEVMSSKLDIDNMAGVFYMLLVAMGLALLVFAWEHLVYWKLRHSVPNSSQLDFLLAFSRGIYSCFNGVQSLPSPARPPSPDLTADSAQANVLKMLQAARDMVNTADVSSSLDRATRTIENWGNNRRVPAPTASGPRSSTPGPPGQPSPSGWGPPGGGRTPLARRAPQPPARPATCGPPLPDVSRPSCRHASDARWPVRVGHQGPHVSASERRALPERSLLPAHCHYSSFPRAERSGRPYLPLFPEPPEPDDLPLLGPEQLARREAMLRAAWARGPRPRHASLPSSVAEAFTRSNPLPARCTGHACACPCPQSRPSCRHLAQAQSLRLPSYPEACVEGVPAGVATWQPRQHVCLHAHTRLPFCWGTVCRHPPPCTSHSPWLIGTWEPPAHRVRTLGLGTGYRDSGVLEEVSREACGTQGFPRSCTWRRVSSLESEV

Row | SMILES | IC50 [1] | IC50 [2] | IC50 [3] | IC50 [4] | inhibition at 10 µM (Rattus) | ED50 (Mus musculus)
1 | C[C@@H]([C@H](O)c1ccc(O)cc1)N1CCC(Cc2ccccc2)CC1 [(R,S)-IFENPRODIL] |  |  | 0.22 µM |  | 54% | 7 mg/kg
2 | OC(CN1CCC(Cc2ccc(F)cc2)CC1)c1ccc(Cl)cc1 (configuration not stated) [ELIPRODIL] | 100 µM | 100 µM | 3.3 µM | 1.4 µM | 67% | 1 mg/kg
3 | Oc1ccc(OCCN2CCC(Cc3ccccc3)CC2)cc1 | > 100 µM | > 100 µM | 0.47 µM | 0.025 µM | 46% | 2 mg/kg
4 | Oc1ccc(OCCN2CCC(c3ccccc3)CC2)cc1 | > 100 µM | 110 µM |  | 7.7 µM |  | 

The next lines start with results.

Row | IC50 [1] | IC50 [2] | IC50 [3] | IC50 [4] | SMILES | inhibition at 10 µM (Rattus) | ED50 (Mus musculus)
5 | > 100 µM | 21 µM | 1.6 µM | 0.05 µM | Oc1ccc(OCCN2CCC(Cc3ccc(F)cc3)CC2)cc1 | 53% | 3 mg/kg
6 | > 100 µM | > 100 µM | 27 µM | 0.043 µM | Cc1ccc(CC2(O)CCN(CCOc3ccc(O)cc3)CC2)cc1 | 23% | 1.5 mg/kg
7 | > 100 µM | > 100 µM | 0.82 µM | 0.63 µM | c1ccc(CC2CCN(CCOc3ccccc3)CC2)cc1 | 65% | 2 mg/kg
8 | > 100 µM | > 100 µM | 1.8 µM | 0.028 µM | Cc1ccc(CC2CCN(CCOc3ccc(O)cc3)CC2)cc1 | 67% | 0.7 mg/kg
